From ChEMBL document CHEMBL1156322, “Synthesis and biological evaluation of nitrogen-containing benzophenone analogues as TNF-alpha and IL-6 inhibitors with antioxidant activity” (Bioorg Med Chem Lett, 2010)
The source made the active and inactive calls. The calls are words filed in the database; no cut-off is given here.

Experiments:
[1] = tested on: Radical scavenging activity; assay: Antioxidant activity assessed as DPPH free radical scavenging activity at 1 mM after 20 mins by spectrophotometry
[2] = tested on: Radical scavenging activity; assay: Antioxidant activity assessed as DPPH free radical scavenging activity at 1 uM after 4 mins by spectrophotometry; format: functional
[3] = tested on: Radical scavenging activity; assay: Antioxidant activity assessed as DPPH free radical scavenging activity at 1 uM after 6 mins by spectrophotometry; format: functional
[4] = tested on: Radical scavenging activity; assay: Antioxidant activity assessed as DPPH free radical scavenging activity at 1 uM after 8 mins by spectrophotometry; format: functional
THP-1 [5] = assay: Antiinflammatory activity in LPS-stimulated human THP1 cells assessed as inhibition of IL6 formation at 1 uM pretreated 30 mins before LPS challenge measured after 24 hrs by ELISA; format: functional; design: scale not given: the % may be the effect or the level left
In short: (§1)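 PMA-differentiated human THP-1 cells in RPMI 1640 with 10% FBS, penicillin and streptomycin. Compound or vehicle (0.5% DMSO) was added for 30 min at 37 °C, then E. coli 0127:B8 LPS. Cells were incubated 24 h at 37 °C, 5% CO2. Supernatant TNF-α and IL-6 were measured by ELISA. Percent inhibition of release was calculated versus control.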

[6] = tested on: Radical scavenging activity; assay: Antioxidant activity assessed as DPPH free radical scavenging activity at 1 uM after 10 mins by spectrophotometry; format: functional
THP-1 [7] = assay: Antiinflammatory activity in LPS-stimulated human THP1 cells assessed as inhibition of TNFalpha formation at 10 uM pretreated 30 mins before LPS challenge measured after 24 hrs by ELISA; format: functional; design: scale not given: the % may be the effect or the level left
In short: as §1

THP-1 [8] = assay: Antiinflammatory activity in LPS-stimulated human THP1 cells assessed as inhibition of IL6 formation at 10 uM pretreated 30 mins before LPS challenge measured after 24 hrs by ELISA; format: functional; design: scale not given: the % may be the effect or the level left
In short: as §1

[9] = Cytotoxicity against LPS-stimulated human THP-1 cells at 10 uM after 24 hrs by CCK-8 assay; settings: THP-1, 24 h
[10] = tested on: Radical scavenging activity; assay: Antioxidant activity assessed as DPPH free radical scavenging activity at 1 uM after 2 mins by spectrophotometry; format: functional
THP-1 [11] = assay: Antiinflammatory activity in LPS-stimulated human THP1 cells assessed as inhibition of TNFalpha formation at 1 uM pretreated 30 mins before LPS challenge measured after 24 hrs by ELISA; format: functional; design: scale not given: the % may be the effect or the level left
In short: as §1

| SMILES | Activity [1] | Activity [2] | Activity [3] | Activity [4] | Activity (THP-1 [5]) [%] | Activity [6] | Activity (THP-1 [7]) [%] | Activity (THP-1 [8]) [%] | Activity [9] [%] | Activity [10] | Activity (THP-1 [11]) [%] |
| --- | --- | --- | --- | --- | --- | --- | --- | --- | --- | --- | --- |
| COc1cc(O)c(C(=O)c2ccccc2F)c(OC)c1 | 32.4% | 12.5% | 13.6% | 16.8% | 11 | 18.9% | 47 | 71 | 53 | 8.2% |  |
| COc1cc(OC)c(C(=O)c2ccccc2F)c(O)c1CN1CCCCC1 | 73.3% | 16.9% | 23% | 28.9% | 18 | 34.6% | 0 | 84 | 31 | 13.7% |  |
| COc1cc(OC)c(C(=O)c2cccc(Cl)c2)c(O)c1CN1CCCC1 | 5.13% | 1.6% | 1.82% | 2.1% | 41 | 2.11% | 37 | 81 | 53 | 0.5% |  |
| COc1cc(OC)c(C(=O)c2cccc(F)c2)c(O)c1CN1CCOCC1 | inactive | inactive | inactive | inactive | 35 | inactive | 21 | 86 | 42 | inactive |  |
| COc1cc(OC)c(C(=O)c2ccccc2Br)c(O)c1CN1CCN(C)CC1 | 13.5% | 3.95% | 4.5% | 6.8% | 9 | 7.59% | 20 | 81 | 23 | 3.2% |  |
| O=C(O)c1cc(O)c(O)c(O)c1 |  | 22.7% | 19.4% | 38.4% |  | 46.9% |  |  |  | 18.2% |  |
| COc1cc(OC)c(C(=O)c2ccccc2F)c(O)c1CN1CCOCC1 | 19.7% | 4.2% | 4.74% | 6.8% | 19 | 8.21% | 27 | 89 | 39 | 3.5% |  |
| COc1cc(OC)c(C(=O)c2ccccc2Br)c(O)c1CN1CCCCC1 | 64.4% | 14.2% | 17.7% | 25.4% | 22 | 32.5% | 78 | 98 | 61 | 10.8% |  |
| COc1cc(OC)c(C(=O)c2cccc(F)c2)c(O)c1CN1CCCC1 | 7.29% | 4.51% | 2.11% | 3.78% | 34 | 4.78% | 1 | 93 | 34 | 0.92% |  |
| COc1cc(OC)c(C(=O)c2cccc(F)c2)c(O)c1CN1CCCCC1 | 24.7% | 5.98% | 9.25% | 11.8% | 30 | 13.7% | 0 | 87 | 27 | 4.2% |  |
| COc1cc(O)c(C(=O)c2cccc(Cl)c2)c(OC)c1 | 16.4% | 3.9% | 4.2% | 6.52% | 31 | 7.6% | 0 | 78 | 49 | 3.21% |  |
| COc1cc(OC)c(C(=O)c2cccc(Cl)c2)c(O)c1CN1CCOCC1 | 33.4% | 6.44% | 9.45% | 14.6% | 42 | 15.9% | 1 | 83 | 39 | 5.52% |  |
| C[C@@H]1C[C@H]2[C@@H]3CCC4=CC(=O)C=C[C@]4(C)[C@@]3(F)[C@@H](O)C[C@]2(C)[C@@]1(O)C(=O)CO [DEXAMETHASONE] |  |  |  |  |  |  |  |  |  |  | 73 |
| COc1cc(OC)c(C(=O)c2cccc(Cl)c2)c(O)c1CN1CCN(C)CC1 | inactive | inactive | inactive | inactive | 54 | inactive | 100 | 100 | 77 | inactive |  |
| COc1cc(OC)c(C(=O)c2ccccc2F)c(O)c1CN1CCCC1 | 24.8% | 4.24% | 6.45% | 9.5% | 15 | 11.9% | 10 | 87 | 27 | 3.6% |  |
| COc1cc(O)c(C(=O)c2cccc(F)c2)c(OC)c1 | inactive | inactive | inactive | inactive | 38 | inactive | 0 | 81 | 24 | inactive |  |
| COc1cc(OC)c(C(=O)c2cccc(F)c2)c(O)c1CN1CCN(C)CC1 | 40.4% | 15.8% | 18.5% | 19.4% | 47 | 22.6% | 54 | 97 | 22 | 9.5% |  |
| COc1cc(O)c(C(=O)c2ccccc2Br)c(OC)c1 | inactive | inactive | inactive | inactive | 7 | inactive | 11 | 72 | 43 | inactive |  |
| COc1cc(OC)c(C(=O)c2ccccc2F)c(O)c1CN1CCN(C)CC1 | 17.5% | 3.95% | 4% | 5.4% | 21 | 6.2% | 19 | 83 | 40 | 3.3% |  |
| COc1cc(OC)c(C(=O)c2ccccc2Br)c(O)c1CN1CCCC1 | inactive | inactive | inactive | inactive | 19 | inactive | 99 | 100 | 84 | inactive |  |
| COc1cc(OC)c(C(=O)c2ccccc2Br)c(O)c1CN1CCOCC1 | 6.23% | 1.2% | 1.9% | 2.11% | 19 | 2.95% | 65 | 97 | 66 | 0.8% |  |
| COc1cc(OC)c(C(=O)c2cccc(Cl)c2)c(O)c1CN1CCCCC1 | 45.3% | 11.4% | 14.8% | 20.9% | 33 | 22.8% | 11 | 83 | 31 | 9.2% |  |
